Measurements reported in paper PMC4608532 (ChemistryOpen, 2015).

Tested on: HUVEC
Experiment: In vitro morphogenesis assay on HUVEC plated on Matrigel, VEGF-stimulated
Type: cell-based, Human
Details: 5 h incubation
Method in brief: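 HUVEC (passages 2–10) were maintained at 37 °C, 5% CO2 in medium with 2% FBS and growth factors. 2.5×10^4 cells were seeded on pre-polymerized Matrigel and incubated for 5 h at 37 °C with or without test compound, under VEGF 10 ng mL−1 stimulation. Networks were imaged by phase contrast and scored as total branch length in pixels, with open ramifications counted as branches. Data were normalized to VEGF alone and given as mean±S.D. of 4–10 experiments, with a two-tailed paired Student's t test.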

Substance | VEGF-induced morphogenesis, % of VEGF alone (1 μM, VEGF 10 ng mL−1, length of branches, p>0.05) | effect on new capillary network formation induced by VEGF165 (in words) (VEGF165 10 ng mL−1)
Ac-KQMYLELGYATIKWL-NH2 [Compound 14, Ac-Lys-Gln-Met-Tyr-Leu-Glu-Leu-Gly-Tyr-Ala-Thr-Ile-Lys-Trp-Leu-amide] | 82 %±21% | –
cyclo[DKP-RGD] [Compound 1] | – | markedly decreased
